According to ChEMBL document CHEMBL4219194, “Diversity-oriented synthesis of pyrazoles derivatives from flavones and isoflavones leads to the discovery of promising reversal agents of fluconazole resistance in Candida albicans” (2018):
In brackets after ≈: the same amount, converted by molar mass.

Key:
Type in all cases: functional
Candida albicans [1] = test: Synergistic antifungal activity against fluconazole-resistant Candida albicans 28A after 48 hrs in presence of fluconazole by broth microdilution checkerboard method
In short: (§1)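 Checkerboard dose-response matrix on strain 28A with gradients of fluconazole and the test compound in RPMI 1640, read after 48 h at 35 °C. MIC80 is taken alone and in combination, and FICI is calculated. Synergy is FICI ≤0.5, indifference >0.5-4, and antagonism >4.0.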

Candida albicans [2] = test: Potentiation of fluconazole-induced antifungal activity against fluconazole-resistant Candida albicans 28A assessed as fluconazole MIC80 after 48 hrs by broth microdilution checkerboard method; in short: as §1
Candida albicans [3] = test: Antifungal activity against fluconazole-resistant Candida albicans 28A after 48 hrs by broth microdilution method
In short: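 Clinical fluconazole-resistant isolates tested in broth microdilution with the compound alone. The endpoint is MIC80, the lowest concentration giving 80% growth inhibition, in µg/mL.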

Candida albicans [4] = test: Potentiation of fluconazole-induced antifungal activity against fluconazole-resistant Candida albicans 28A after 48 hrs by broth microdilution checkerboard method; in short: as §1
Candida albicans [5] = test: Antifungal activity against CDR1 and CDR2 efflux pump deficient Candida albicans DSY654 after 48 hrs by broth microdilution method; conditions: DSY654, 48 h
In short: (§2)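 MIC80 read by broth microdilution, with fluconazole as the positive antifungal agent. Values are reported in µg/mL as means of three independent experiments. Strains: wild-type SC5314 and DSY654, which lacks the Cdr1 and Cdr2 efflux pumps.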

Candida albicans [6] = test: Antifungal activity against Candida albicans SC5314 after 48 hrs by broth microdilution method; conditions: SC5314, 48 h; in short: as §2

## COc1ccc(-c2cc(-c3c(O)cc(OC)cc3OC)[nH]n2)cc1
Candida albicans [1]
  MIC80: > 128 µg/mL
Candida albicans [2]
  MIC80: > 128 µg/mL
Candida albicans [3]
  MIC80: > 128 µg/mL
Candida albicans [4]
  fractional inhibitory concentration index (FICI): 2
Candida albicans [5]
  MIC80: > 128 µg/mL
Candida albicans [6]
  MIC80: > 128 µg/mL

## OCCn1cc(-c2ccc(O)cc2)c(-c2ccc(O)c(C3OC(CO)C(O)C(O)C3O)c2O)n1 (stereo not given)
Candida albicans [1]
  MIC80: > 128 µg/mL
Candida albicans [2]
  MIC80: > 128 µg/mL
Candida albicans [3]
  MIC80: > 128 µg/mL
Candida albicans [4]
  fractional inhibitory concentration index (FICI): 2
Candida albicans [5]
  MIC80: > 128 µg/mL
Candida albicans [6]
  MIC80: > 128 µg/mL

## COc1ccc(-n2nc(-c3c(O)cc(OC)c(OC)c3OC)cc2-c2ccccc2)cc1
Candida albicans [1]
  MIC80: > 128 µg/mL
Candida albicans [2]
  MIC80: > 128 µg/mL
Candida albicans [3]
  MIC80: > 128 µg/mL
Candida albicans [4]
  fractional inhibitory concentration index (FICI): 2
Candida albicans [5]
  MIC80: > 128 µg/mL
Candida albicans [6]
  MIC80: > 128 µg/mL

## COc1ccc(-c2cn(-c3ccccc3)nc2-c2c(O)cc(OC)cc2OC)cc1
Candida albicans [1]
  MIC80: > 128 µg/mL
Candida albicans [2]
  MIC80: > 128 µg/mL
Candida albicans [3]
  MIC80: > 128 µg/mL
Candida albicans [4]
  fractional inhibitory concentration index (FICI): 2
Candida albicans [5]
  MIC80: > 128 µg/mL
Candida albicans [6]
  MIC80: > 128 µg/mL

## OCCn1ncc(-c2ccc(O)cc2)c1-c1ccc(O)cc1O
Candida albicans [1]
  MIC80: > 128 µg/mL
Candida albicans [2]
  MIC80: > 128 µg/mL
Candida albicans [3]
  MIC80: > 128 µg/mL
Candida albicans [4]
  fractional inhibitory concentration index (FICI): 2
Candida albicans [5]
  MIC80: > 128 µg/mL
Candida albicans [6]
  MIC80: > 128 µg/mL

## Oc1ccc(-c2cn[nH]c2-c2ccc(O)cc2O)cc1
Candida albicans [1]
  MIC80: > 128 µg/mL
Candida albicans [2]
  MIC80: > 128 µg/mL
Candida albicans [3]
  MIC80: > 128 µg/mL
Candida albicans [4]
  fractional inhibitory concentration index (FICI): 2
Candida albicans [5]
  MIC80: > 128 µg/mL
Candida albicans [6]
  MIC80: > 128 µg/mL

## Oc1ccccc1-c1cc(-c2ccccc2)[nH]n1
Candida albicans [1]
  MIC80: 16 µg/mL
Candida albicans [2]
  MIC80: 2 µg/mL
Candida albicans [3]
  MIC80: 64 µg/mL (≈ 271 µM)
Candida albicans [4]
  fractional inhibitory concentration index (FICI): 0.266
Candida albicans [5]
  MIC80: 8 µg/mL (≈ 33.9 µM)
Candida albicans [6]
  MIC80: 16 µg/mL (≈ 67.7 µM)

## COc1cc(O)c(-c2cc(-c3ccccc3)nn2-c2ccccc2)c(OC)c1
Candida albicans [1]
  MIC80: > 128 µg/mL
Candida albicans [2]
  MIC80: > 128 µg/mL
Candida albicans [3]
  MIC80: > 128 µg/mL
Candida albicans [4]
  fractional inhibitory concentration index (FICI): 2
Candida albicans [5]
  MIC80: > 128 µg/mL
Candida albicans [6]
  MIC80: > 128 µg/mL

## CCn1cc(-c2ccc(OC)cc2)c(-c2ccc(O)cc2O)n1
Candida albicans [1]
  MIC80: > 128 µg/mL
Candida albicans [2]
  MIC80: > 128 µg/mL
Candida albicans [3]
  MIC80: > 128 µg/mL
Candida albicans [4]
  fractional inhibitory concentration index (FICI): 2
Candida albicans [5]
  MIC80: > 128 µg/mL
Candida albicans [6]
  MIC80: > 128 µg/mL

## COc1ccc(-c2c[nH]nc2-c2ccc(O)cc2O)cc1
Candida albicans [1]
  MIC80: > 128 µg/mL
Candida albicans [2]
  MIC80: > 128 µg/mL
Candida albicans [3]
  MIC80: > 128 µg/mL
Candida albicans [4]
  fractional inhibitory concentration index (FICI): 2
Candida albicans [5]
  MIC80: > 128 µg/mL
Candida albicans [6]
  MIC80: > 128 µg/mL

## COc1ccc(-n2nc(-c3ccccc3)cc2-c2c(O)cc(OC)c(OC)c2OC)cc1
Candida albicans [1]
  MIC80: > 128 µg/mL
Candida albicans [2]
  MIC80: > 128 µg/mL
Candida albicans [3]
  MIC80: > 128 µg/mL
Candida albicans [4]
  fractional inhibitory concentration index (FICI): 2
Candida albicans [5]
  MIC80: 4 µg/mL (≈ 9.25 µM)
Candida albicans [6]
  MIC80: > 128 µg/mL

## COc1ccc(-c2cnn(-c3ccccc3)c2-c2c(O)cc(OC)cc2OC)cc1
Candida albicans [1]
  MIC80: > 128 µg/mL
Candida albicans [2]
  MIC80: > 128 µg/mL
Candida albicans [3]
  MIC80: > 128 µg/mL
Candida albicans [4]
  fractional inhibitory concentration index (FICI): 2
Candida albicans [5]
  MIC80: > 128 µg/mL
Candida albicans [6]
  MIC80: > 128 µg/mL

## Oc1ccccc1-c1cc(-c2ccccc2)nn1-c1ccccc1
Candida albicans [1]
  MIC80: 128 µg/mL
Candida albicans [2]
  MIC80: 2 µg/mL
Candida albicans [3]
  MIC80: 128 µg/mL (≈ 410 µM)
Candida albicans [4]
  fractional inhibitory concentration index (FICI): 1.016
Candida albicans [5]
  MIC80: 8 µg/mL (≈ 25.6 µM)
Candida albicans [6]
  MIC80: 128 µg/mL (≈ 410 µM)

## COc1ccc(C2=NCCNC(c3ccccc3)=C2)c(O)c1OC
Candida albicans [1]
  MIC80: > 128 µg/mL
Candida albicans [2]
  MIC80: > 128 µg/mL
Candida albicans [3]
  MIC80: > 128 µg/mL
Candida albicans [4]
  fractional inhibitory concentration index (FICI): 2
Candida albicans [5]
  MIC80: > 128 µg/mL
Candida albicans [6]
  MIC80: > 128 µg/mL

## COc1ccc(-c2cnn(CCO)c2-c2ccc(O)cc2O)cc1
Candida albicans [1]
  MIC80: > 128 µg/mL
Candida albicans [2]
  MIC80: > 128 µg/mL
Candida albicans [3]
  MIC80: > 128 µg/mL
Candida albicans [4]
  fractional inhibitory concentration index (FICI): 2
Candida albicans [5]
  MIC80: > 128 µg/mL
Candida albicans [6]
  MIC80: > 128 µg/mL

## CCn1ncc(-c2ccc(OC)cc2)c1-c1ccc(O)cc1O
Candida albicans [1]
  MIC80: 32 µg/mL
Candida albicans [2]
  MIC80: 2 µg/mL
Candida albicans [3]
  MIC80: > 128 µg/mL
Candida albicans [4]
  fractional inhibitory concentration index (FICI): 0.266
Candida albicans [5]
  MIC80: > 128 µg/mL
Candida albicans [6]
  MIC80: > 128 µg/mL

## Oc1ccc(-c2cc(-c3ccccc3)n[nH]2)c(O)c1O
Candida albicans [1]
  MIC80: > 128 µg/mL
Candida albicans [2]
  MIC80: > 128 µg/mL
Candida albicans [3]
  MIC80: > 128 µg/mL
Candida albicans [4]
  fractional inhibitory concentration index (FICI): 2
Candida albicans [5]
  MIC80: 8 µg/mL (≈ 29.8 µM)
Candida albicans [6]
  MIC80: 8 µg/mL (≈ 29.8 µM)

## Oc1ccc(C2=NCCNC(c3ccccc3)=C2)c(O)c1O
Candida albicans [1]
  MIC80: > 128 µg/mL
Candida albicans [2]
  MIC80: > 128 µg/mL
Candida albicans [3]
  MIC80: > 128 µg/mL
Candida albicans [4]
  fractional inhibitory concentration index (FICI): 2
Candida albicans [5]
  MIC80: 32 µg/mL (≈ 108 µM)
Candida albicans [6]
  MIC80: > 128 µg/mL

## COc1ccc(-n2nc(-c3ccccc3)cc2-c2ccc(OC)c(OC)c2O)cc1
Candida albicans [1]
  MIC80: > 128 µg/mL
Candida albicans [2]
  MIC80: > 128 µg/mL
Candida albicans [3]
  MIC80: > 128 µg/mL
Candida albicans [4]
  fractional inhibitory concentration index (FICI): 2
Candida albicans [5]
  MIC80: 8 µg/mL (≈ 19.9 µM)
Candida albicans [6]
  MIC80: > 128 µg/mL

## COc1cc(O)c(-c2cc(-c3ccccc3)n(-c3ccccc3)n2)c(OC)c1OC
Candida albicans [1]
  MIC80: > 128 µg/mL
Candida albicans [2]
  MIC80: > 128 µg/mL
Candida albicans [3]
  MIC80: > 128 µg/mL
Candida albicans [4]
  fractional inhibitory concentration index (FICI): 2
Candida albicans [5]
  MIC80: > 128 µg/mL
Candida albicans [6]
  MIC80: > 128 µg/mL
